The target of assay [1] is T1, Ephrin type-B receptor 3 (Homo sapiens) (UniProt P54753).
T1 sequence (whole entry): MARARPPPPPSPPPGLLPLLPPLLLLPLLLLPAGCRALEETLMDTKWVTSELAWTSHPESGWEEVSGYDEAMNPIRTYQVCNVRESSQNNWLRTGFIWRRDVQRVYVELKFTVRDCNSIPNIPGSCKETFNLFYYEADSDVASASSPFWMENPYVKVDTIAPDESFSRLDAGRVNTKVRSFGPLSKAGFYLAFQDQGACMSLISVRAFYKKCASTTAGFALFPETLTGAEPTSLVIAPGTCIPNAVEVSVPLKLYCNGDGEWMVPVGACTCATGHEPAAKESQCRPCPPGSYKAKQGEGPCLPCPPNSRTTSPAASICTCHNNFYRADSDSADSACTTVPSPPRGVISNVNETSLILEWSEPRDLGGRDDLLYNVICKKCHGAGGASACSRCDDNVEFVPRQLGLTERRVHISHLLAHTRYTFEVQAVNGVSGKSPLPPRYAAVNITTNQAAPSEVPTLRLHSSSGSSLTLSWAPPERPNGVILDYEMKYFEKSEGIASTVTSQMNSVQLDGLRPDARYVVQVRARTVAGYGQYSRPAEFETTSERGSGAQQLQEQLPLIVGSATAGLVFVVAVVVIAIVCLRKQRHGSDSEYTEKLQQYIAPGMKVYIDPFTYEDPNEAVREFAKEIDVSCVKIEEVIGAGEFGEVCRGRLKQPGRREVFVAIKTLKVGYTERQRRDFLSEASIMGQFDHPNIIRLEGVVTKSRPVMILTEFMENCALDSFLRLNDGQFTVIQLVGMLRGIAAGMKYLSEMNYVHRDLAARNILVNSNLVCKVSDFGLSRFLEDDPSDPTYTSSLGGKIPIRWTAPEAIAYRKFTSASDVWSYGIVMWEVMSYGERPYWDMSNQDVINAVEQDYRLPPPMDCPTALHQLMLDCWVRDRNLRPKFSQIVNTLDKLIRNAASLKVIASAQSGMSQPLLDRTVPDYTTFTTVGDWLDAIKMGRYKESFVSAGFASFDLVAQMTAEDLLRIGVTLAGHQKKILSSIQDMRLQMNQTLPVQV
In words: Inhibition of human recombinant EphB3 at 15 nM related to control ULK1.

In assay [2] the target is Activated CDC42 kinase 1 (Homo sapiens) (UniProt Q07912). Briefly: Inhibition of human recombinant ACK at 15 nM in presence of ATP by radiometric assay relative to control. Summed up: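 Panel of 327 recombinant human kinases in radiometric activity assays, each screened in duplicate at a single inhibitor concentration; percent activity remaining relative to vehicle control, percent inhibition taken as 100 minus activity remaining.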

Assay [3] addresses Aurora kinase B (Homo sapiens) (UniProt Q96GD4). In words: Inhibition of human recombinant AurB at 15 nM related to control ULK1.
The target of assay [4] is BDNF/NT-3 growth factors receptor (Homo sapiens) (UniProt Q16620). Briefly: Inhibition of human recombinant TRKB at 15 nM in presence of ATP by radiometric assay relative to control.
The target of assay [5] is Calcium/calmodulin-dependent protein kinase kinase 2 (Homo sapiens) (UniProt Q96RR4). Briefly: Inhibition of human recombinant CaMKK2 at 15 nM in presence of ATP by radiometric assay relative to control.
Sequence of Calcium/calmodulin-dependent protein kinase kinase 2 (Homo sapiens) (Q96RR4 2-588 limits assumed): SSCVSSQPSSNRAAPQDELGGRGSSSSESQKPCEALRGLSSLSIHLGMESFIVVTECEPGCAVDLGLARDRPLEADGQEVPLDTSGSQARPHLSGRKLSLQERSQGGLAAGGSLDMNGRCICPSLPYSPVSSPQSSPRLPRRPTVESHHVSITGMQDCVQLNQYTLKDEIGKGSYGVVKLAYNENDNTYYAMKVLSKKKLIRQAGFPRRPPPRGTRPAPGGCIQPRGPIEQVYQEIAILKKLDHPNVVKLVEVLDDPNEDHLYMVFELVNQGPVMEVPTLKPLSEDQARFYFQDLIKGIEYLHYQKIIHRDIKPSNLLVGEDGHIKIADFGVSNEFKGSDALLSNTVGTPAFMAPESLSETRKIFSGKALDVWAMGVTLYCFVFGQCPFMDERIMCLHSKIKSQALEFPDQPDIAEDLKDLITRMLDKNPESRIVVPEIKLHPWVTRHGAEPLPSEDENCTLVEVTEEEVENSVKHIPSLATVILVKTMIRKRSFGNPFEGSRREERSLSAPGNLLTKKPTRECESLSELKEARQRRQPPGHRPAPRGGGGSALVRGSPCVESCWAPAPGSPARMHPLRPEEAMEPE
The target of assay [6] is Insulin receptor-related protein (Homo sapiens) (UniProt P14616). Briefly: Inhibition of human recombinant IRR at 15 nM in presence of ATP by radiometric assay relative to control.
Sequence of Insulin receptor-related protein (Homo sapiens) (P14616 27-742 limits assumed): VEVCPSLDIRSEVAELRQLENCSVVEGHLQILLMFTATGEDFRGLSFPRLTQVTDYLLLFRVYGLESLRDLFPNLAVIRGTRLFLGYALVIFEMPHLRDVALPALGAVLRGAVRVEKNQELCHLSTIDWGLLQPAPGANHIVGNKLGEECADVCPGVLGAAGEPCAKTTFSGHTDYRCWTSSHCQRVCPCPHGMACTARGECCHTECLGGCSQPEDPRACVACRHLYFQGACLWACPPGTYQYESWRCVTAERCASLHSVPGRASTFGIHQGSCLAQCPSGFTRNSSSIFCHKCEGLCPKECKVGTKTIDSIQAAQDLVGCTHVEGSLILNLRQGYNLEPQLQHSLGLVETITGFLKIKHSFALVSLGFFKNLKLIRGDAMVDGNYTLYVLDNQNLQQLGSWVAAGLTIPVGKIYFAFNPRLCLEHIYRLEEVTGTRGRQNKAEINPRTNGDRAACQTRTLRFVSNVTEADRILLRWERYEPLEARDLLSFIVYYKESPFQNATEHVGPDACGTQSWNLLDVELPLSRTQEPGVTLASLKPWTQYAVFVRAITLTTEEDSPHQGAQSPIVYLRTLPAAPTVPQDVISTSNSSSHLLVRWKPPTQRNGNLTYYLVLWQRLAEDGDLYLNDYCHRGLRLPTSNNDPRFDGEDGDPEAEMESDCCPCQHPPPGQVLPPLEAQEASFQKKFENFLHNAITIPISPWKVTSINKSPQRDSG
Sequence of Insulin receptor-related protein (Homo sapiens) (P14616 747-1297 limits assumed): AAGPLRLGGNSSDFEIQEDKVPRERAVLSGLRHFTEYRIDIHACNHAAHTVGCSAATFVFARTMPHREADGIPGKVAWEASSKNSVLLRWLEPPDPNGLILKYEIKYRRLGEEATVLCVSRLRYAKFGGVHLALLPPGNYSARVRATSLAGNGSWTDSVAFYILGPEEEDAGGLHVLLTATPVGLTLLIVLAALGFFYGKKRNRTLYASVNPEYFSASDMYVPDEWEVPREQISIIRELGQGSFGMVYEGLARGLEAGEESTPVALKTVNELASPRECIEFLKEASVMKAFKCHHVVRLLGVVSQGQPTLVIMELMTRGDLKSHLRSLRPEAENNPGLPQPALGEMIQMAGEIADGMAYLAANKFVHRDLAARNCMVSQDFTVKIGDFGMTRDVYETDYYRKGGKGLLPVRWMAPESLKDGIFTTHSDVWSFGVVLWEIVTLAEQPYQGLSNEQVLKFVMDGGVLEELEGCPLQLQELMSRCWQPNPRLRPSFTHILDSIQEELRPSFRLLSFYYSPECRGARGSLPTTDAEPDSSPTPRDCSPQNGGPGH
Assay [7] addresses Cyclin-dependent kinase 13 (Homo sapiens) (UniProt Q14004). In words: Inhibition of human recombinant CHED at 15 nM in presence of ATP by radiometric assay relative to control.
Assay [8] addresses Insulin receptor-related protein (Homo sapiens) (UniProt P14616). Briefly: Inhibition of human recombinant IRR at 15 nM related to control ULK1.
The target of assay [9] is cAMP-dependent protein kinase catalytic subunit beta (Homo sapiens) (UniProt P22694). In words: Inhibition of human recombinant PKACbeta at 15 nM in presence of ATP by radiometric assay relative to control.
Assay [10] concerns the target TGF-beta receptor type-2 (Homo sapiens) (UniProt P37173). Briefly: Inhibition of human recombinant TGFbR2 at 40 nM related to control ULK1.
The target of assay [11] is Interferon-induced, double-stranded RNA-activated protein kinase (Homo sapiens) (UniProt P19525). Briefly: Inhibition of human recombinant PKR at 500 nM in presence of ATP by radiometric assay relative to control.
Sequence of Interferon-induced, double-stranded RNA-activated protein kinase (Homo sapiens) (P19525 whole entry): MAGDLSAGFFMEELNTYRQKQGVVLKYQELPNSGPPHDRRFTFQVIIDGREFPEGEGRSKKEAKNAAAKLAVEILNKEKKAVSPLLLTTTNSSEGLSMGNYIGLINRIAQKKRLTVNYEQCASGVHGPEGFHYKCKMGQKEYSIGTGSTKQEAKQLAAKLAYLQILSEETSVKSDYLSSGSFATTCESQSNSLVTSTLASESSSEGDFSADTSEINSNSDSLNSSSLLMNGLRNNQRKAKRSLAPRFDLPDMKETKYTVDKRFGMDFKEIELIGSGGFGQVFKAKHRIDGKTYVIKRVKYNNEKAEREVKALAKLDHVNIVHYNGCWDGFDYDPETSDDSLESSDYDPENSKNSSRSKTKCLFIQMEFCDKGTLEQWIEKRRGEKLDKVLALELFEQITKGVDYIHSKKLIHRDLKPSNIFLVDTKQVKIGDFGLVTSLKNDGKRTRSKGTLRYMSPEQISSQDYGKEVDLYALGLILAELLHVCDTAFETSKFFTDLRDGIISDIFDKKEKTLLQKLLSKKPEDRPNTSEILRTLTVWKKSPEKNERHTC
Assay [12] concerns the target Fibroblast growth factor receptor 2 (Homo sapiens) (UniProt P21802). In words: Inhibition of human recombinant FGFR2 at 500 nM in presence of ATP by radiometric assay relative to control.
Assay [13] concerns the target Dual specificity protein kinase CLK3 (Homo sapiens) (UniProt P49761). Briefly: Inhibition of human recombinant CLK3 at 500 nM related to control ULK1.
Assay [14] has as its target Transient receptor potential cation channel subfamily M member 7 (Homo sapiens) (UniProt Q96QT4). Briefly: Inhibition of human recombinant ChaK1 at 500 nM related to control ULK1.
Assay [15] deals with T2, Serine/threonine-protein kinase BRSK1 (Homo sapiens) (UniProt Q8TDC3).
T2 sequence (whole entry): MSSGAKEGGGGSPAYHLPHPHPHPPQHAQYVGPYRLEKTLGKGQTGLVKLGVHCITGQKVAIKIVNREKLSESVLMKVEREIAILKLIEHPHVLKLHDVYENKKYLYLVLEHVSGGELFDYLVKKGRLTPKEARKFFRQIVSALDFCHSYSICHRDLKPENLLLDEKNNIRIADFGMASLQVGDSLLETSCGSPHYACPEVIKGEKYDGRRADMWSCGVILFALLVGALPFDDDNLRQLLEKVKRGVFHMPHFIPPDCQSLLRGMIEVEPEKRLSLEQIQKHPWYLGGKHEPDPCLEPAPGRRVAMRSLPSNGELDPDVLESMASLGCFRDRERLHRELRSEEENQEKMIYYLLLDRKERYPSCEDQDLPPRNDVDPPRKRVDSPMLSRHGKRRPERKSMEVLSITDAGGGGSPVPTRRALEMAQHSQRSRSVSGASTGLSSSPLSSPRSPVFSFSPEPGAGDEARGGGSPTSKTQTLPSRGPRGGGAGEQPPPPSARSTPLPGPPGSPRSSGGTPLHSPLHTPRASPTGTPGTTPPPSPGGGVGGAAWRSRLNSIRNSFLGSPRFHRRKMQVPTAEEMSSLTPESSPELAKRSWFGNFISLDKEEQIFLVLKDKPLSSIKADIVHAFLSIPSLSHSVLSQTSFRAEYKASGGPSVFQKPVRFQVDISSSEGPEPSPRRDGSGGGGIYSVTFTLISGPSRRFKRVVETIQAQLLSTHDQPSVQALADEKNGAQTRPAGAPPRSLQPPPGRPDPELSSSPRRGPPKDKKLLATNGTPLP
In words: Inhibition of human recombinant BRSK1 at 500 nM in presence of ATP by radiometric assay relative to control. In outline: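 Recombinant human kinase panel (327 kinases) run as radiometric activity assays, each kinase in duplicate at one compound concentration. Activity remaining expressed relative to vehicle control; percent inhibition taken as 100% minus % activity remaining.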

Sequence of Fibroblast growth factor receptor 2 (Homo sapiens) (P21802 22-821 limits assumed): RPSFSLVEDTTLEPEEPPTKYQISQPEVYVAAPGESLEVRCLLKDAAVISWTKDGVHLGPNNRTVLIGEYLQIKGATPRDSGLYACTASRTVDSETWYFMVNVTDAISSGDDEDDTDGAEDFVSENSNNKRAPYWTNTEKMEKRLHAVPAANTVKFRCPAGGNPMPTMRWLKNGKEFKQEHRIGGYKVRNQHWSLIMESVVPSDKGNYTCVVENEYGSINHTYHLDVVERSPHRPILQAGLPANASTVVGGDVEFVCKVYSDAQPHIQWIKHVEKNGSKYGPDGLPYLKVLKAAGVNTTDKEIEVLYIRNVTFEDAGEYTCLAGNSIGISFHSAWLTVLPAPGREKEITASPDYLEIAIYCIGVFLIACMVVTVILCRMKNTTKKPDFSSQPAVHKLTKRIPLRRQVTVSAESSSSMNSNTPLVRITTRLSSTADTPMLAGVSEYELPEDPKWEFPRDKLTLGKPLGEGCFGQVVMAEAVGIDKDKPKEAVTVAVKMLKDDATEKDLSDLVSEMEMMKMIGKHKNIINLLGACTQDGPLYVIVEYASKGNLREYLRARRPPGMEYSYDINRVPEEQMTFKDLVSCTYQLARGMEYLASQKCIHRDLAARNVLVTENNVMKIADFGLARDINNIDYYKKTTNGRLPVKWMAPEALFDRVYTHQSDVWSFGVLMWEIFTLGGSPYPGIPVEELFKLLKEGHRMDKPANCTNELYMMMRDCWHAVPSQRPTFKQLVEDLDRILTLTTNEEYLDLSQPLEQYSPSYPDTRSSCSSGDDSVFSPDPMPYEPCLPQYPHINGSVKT
Sequence of Aurora kinase B (Homo sapiens) (Q96GD4 whole entry): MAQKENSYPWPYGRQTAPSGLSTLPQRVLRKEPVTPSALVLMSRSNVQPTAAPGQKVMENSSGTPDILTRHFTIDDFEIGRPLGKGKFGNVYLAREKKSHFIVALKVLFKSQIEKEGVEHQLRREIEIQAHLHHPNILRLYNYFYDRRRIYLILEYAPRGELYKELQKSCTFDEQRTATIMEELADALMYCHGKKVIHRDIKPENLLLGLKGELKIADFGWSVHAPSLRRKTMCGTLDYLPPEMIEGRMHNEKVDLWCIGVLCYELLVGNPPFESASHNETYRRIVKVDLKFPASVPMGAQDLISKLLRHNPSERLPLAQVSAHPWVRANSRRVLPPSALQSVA
Sequence of Cyclin-dependent kinase 13 (Homo sapiens) (Q14004 whole entry, looked up): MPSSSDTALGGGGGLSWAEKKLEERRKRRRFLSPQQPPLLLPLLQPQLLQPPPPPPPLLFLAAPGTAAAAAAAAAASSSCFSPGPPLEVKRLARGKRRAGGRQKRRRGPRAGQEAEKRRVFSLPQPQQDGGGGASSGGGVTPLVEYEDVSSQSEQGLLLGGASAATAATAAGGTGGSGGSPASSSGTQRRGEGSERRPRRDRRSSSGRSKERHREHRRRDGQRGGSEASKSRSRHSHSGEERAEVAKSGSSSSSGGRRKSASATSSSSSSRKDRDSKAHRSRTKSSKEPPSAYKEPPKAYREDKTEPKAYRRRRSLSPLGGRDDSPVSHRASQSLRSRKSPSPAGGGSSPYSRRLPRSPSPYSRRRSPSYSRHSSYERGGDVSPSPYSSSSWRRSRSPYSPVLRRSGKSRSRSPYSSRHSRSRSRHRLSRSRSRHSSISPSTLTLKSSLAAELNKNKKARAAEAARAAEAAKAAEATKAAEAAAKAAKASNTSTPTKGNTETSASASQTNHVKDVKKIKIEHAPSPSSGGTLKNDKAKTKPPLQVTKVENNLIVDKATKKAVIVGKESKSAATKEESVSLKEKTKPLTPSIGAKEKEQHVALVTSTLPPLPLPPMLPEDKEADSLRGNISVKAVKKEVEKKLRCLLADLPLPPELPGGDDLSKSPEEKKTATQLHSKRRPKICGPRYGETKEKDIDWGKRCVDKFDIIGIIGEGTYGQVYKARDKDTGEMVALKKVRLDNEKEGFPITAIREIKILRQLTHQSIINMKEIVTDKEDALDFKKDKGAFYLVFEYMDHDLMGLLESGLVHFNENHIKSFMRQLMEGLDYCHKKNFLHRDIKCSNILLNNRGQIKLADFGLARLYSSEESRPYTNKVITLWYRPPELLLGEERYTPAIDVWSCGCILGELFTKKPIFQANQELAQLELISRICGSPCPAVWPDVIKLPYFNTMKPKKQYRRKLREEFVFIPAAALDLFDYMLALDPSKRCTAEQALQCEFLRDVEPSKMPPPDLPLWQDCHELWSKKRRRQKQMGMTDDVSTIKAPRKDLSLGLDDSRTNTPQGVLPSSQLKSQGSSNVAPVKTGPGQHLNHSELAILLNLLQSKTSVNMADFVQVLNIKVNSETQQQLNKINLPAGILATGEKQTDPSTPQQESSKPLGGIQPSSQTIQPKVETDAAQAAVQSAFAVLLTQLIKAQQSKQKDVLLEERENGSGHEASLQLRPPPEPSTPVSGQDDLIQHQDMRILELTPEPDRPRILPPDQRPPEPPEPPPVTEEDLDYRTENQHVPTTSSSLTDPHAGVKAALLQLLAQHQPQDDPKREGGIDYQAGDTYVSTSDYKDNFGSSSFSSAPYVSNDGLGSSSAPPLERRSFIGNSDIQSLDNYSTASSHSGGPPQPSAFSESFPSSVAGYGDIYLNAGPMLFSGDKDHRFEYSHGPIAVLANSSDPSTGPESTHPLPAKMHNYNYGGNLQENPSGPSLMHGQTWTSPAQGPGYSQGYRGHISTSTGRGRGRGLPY

Regarding `CC(C)[C@H](NC(=O)c1cc(-c2cnn3cc(-c4ccc(OCCN5CCCCC5)cc4)cnc23)cs1)C(F)(F)F`, the fold change (FC) in assay [1] is 0; in assay [3], 0.2; in assay [8], 0.02. Further, the inhibition in assay [2] is 0%; in assay [4] it was 0%; in [5], 1%; in assay [6], 2%; in assay [7], 0%; in [9], 0%.

As for `O=C(N[C@@H](C1CC1)C(F)(F)F)c1cc(-c2cnn3cc(-c4ccc(F)cc4)cnc23)cs1`, the fold change (FC) in assay [10] came to 0.64.

Turning to `CNC(=O)c1ccccc1Oc1nc(Nc2cc(OC)c(OC)c(OC)c2)ncc1Br`, the inhibition worked out at 4% in assay [11], 21% in [12] and 2% in [15]. In addition, the fold change (FC) in assay [13] and in assay [14] was 0 each time.

As usually defined, the inhibition is the relative decrease from the control value, in per cent.

The values above are taken from ChEMBL document CHEMBL5653631, “A Potent and Selective ULK1 Inhibitor Suppresses Autophagy and Sensitizes Cancer Cells to Nutrient Stress” (iScience, 2018).
